# Laboratory results from ChEMBL document CHEMBL2021803, “Antitumor agents. 289. Design, synthesis, and anti-breast cancer activity in vivo of 4-amino-2H-benzo[h]chromen-2-one and 4-amino-7,8,9,10-tetrahydro-2H-benzo[h]chromen-2-one analogues with improved water solubility” (J Nat Prod, 2012).
# Activity calls are given as the source filed them. The rule behind the calls is not given here.
# Legend:
# Mus musculus [1] = assay: Reduction in ductal branching in Brca/p53 mutant mouse mammary gland at 0.1 mg, ip administered daily for 10 days by immunostaining technique; type: functional; design: scale not given: the % may be the effect or the level left; conditions: in the assay text read “Carmine alum whole-mount staining” for “immunostaining technique”
# In short: (§1)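 Three-month-old wild-type or Brca1/p53 Cre mutant mice (mixed C57BL/6 × 129/Sv) given 0.1 mg i.p. daily (DMSO stock […] diluted in 40% PEG and 0.9% NaCl at dosing); vehicle controls. Fourth-pair mammary glands whole-mounted, Carnoy's fixed 3 h, Carmine alum stained overnight. Branching points counted in three random areas totaling about 2 mm².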
# Mus musculus [2] = assay: Reduction in ductal branching in wild type mouse mammary gland at 0.1 mg, ip administered daily for 10 days by immunostaining technique; type: functional, organism-based; design: scale not given: the % may be the effect or the level left; conditions: in vivo, 240 h; in short: as §1
# Mus musculus [3] = assay: Induction of apoptosis in wild type mouse mammary gland assessed as increase in cleaved caspase-3 at 0.1 mg, ip administered daily for 10 days by immunohistochemical staining method relative to vehicle-treated control; type: organism-based; conditions: in vivo, 240 h
# In short: (§2)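 Wild-type or Brca1/p53 Cre mutant mice (C57BL/6 × 129/Sv), three months old, dosed i.p. daily with 0.1 mg in DMSO/40% PEG/0.9% NaCl (10:30:60 μL), made fresh; vehicle controls. Mammary glands fixed in 4% paraformaldehyde at 4 °C overnight, paraffin-embedded, cut into 5-μm sections. Retrieval by boiling in citrate pH 6.0, then rabbit polyclonal anti-cleaved caspase-3. Read as percentage of positive cells per duct.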
# KB = assay: Cytotoxicity against human KB cells after 72 hrs by SRB assay; type: functional, cell-based
# Mus musculus [4] = assay: Antiproliferative activity of wild type mouse mammary epithelial cells assessed as reduction in DNA synthesis at 0.1 mg, ip administered daily for 10 days by BrdU-based immunostaining method; type: organism-based, Epithelial cell; conditions: in vivo, 240 h
# In short: (§3)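 Three-month-old mice (C57BL/6 × 129/Sv mixed background; wild-type or Brca1/p53 Cre mutant) dosed i.p. daily, 0.1 mg in 10 μL of […] DMSO stock plus 30 μL 40% PEG and 60 μL 0.9% NaCl, made fresh; vehicle controls. Paraffin sections, citrate pH 6.0 microwave retrieval 20 min, anti-BrdU 1:1000, ABC detection; BrdU-positive cells averaged over 15 ducts.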
# Mus musculus [5] = assay: Antiproliferative activity of Brca/p53 mutant mouse mammary epithelial cells assessed as reduction in DNA synthesis at 0.1 mg, ip administered daily for 10 days by BrdU-based immunostaining method; type: functional, Epithelial cell; design: scale not given: the % may be the effect or the level left; in short: as §3
# [6] = Solubility of the compound in water; type: physicochemical
# A549 = assay: Cytotoxicity against human A549 cells after 72 hrs by SRB assay; type: functional, cell-based
# [7] = Cytotoxicity against human KBVIN cells after 72 hrs by SRB assay; type: functional, cell-based
# DU-145 = assay: Cytotoxicity against human DU145 cells after 72 hrs by SRB assay; type: functional, cell-based
# Mus musculus [8] = assay: Induction of apoptosis in Brca/p53 mutant mouse mammary gland assessed as increase in cleaved caspase-3 at 0.1 mg, ip administered daily for 10 days by immunohistochemical staining method relative to vehicle-treated control; type: functional; in short: as §2
# SK-BR-3 = assay: Cytotoxicity against human SKBR3 cells after 72 hrs by SRB assay; type: functional, cell-based
# Mus musculus [9] = assay: Reduction in ductal branching in Brca/p53 mutant mouse at 0.1 mg, ip administered daily for 10 days; type: functional, organism-based; in short: as §1
# Mus musculus [10] = assay: Induction of apoptosis in Brca/p53 mutant mouse mammary gland assessed as increase in perinuclear localization of cleaved caspase-3 at 0.1 mg, ip administered daily for 10 days by immunohistochemical staining method; type: functional, organism-based; in short: as §2
# Mus musculus [11] = assay: Induction of apoptosis in Brca/p53 mutant mouse mammary gland assessed as increase in cytoplasmic localization of cleaved caspase-3 at 0.1 mg, ip administered daily for 10 days by immunohistochemical staining method; type: functional, organism-based; in short: as §2
Compound,"IC50 (KB; Homo sapiens, KB, 72 h) [nM]","IC50 (A549; Homo sapiens, A549, 72 h) [nM]","IC50 ([7]; Homo sapiens, KBVIN, 72 h) [nM]","IC50 (DU-145; Homo sapiens, DU-145, 72 h) [nM]","IC50 (SK-BR-3; Homo sapiens, SK-BR-3, 72 h) [nM]",IC50 (KB; kb) [nM],IC50 (A549; a549) [nM],IC50 ([7]; kbvin) [nM],IC50 (DU-145; du-145) [nM],IC50 (SK-BR-3; sk-br-3) [nM],other results
Nc1ccc(Nc2cc(=O)oc3c2ccc2ccccc23)cc1 [listing 1 of 3 here],54,55,44,40,38,–,–,–,–,–,Activity (Mus musculus [1]): 69%; Activity (Mus musculus [2]): 15%; fold change (FC) (Mus musculus [3]): 2.1; Activity (Mus musculus [4]): Non-toxic; Activity (Mus musculus [5]): 81%; solubility [6]: 33.9 µg/mL; fold change (FC) (Mus musculus [8]): 4.8
Nc1ccccc1Nc1cc(=O)oc2c1ccc1ccccc12 [listing 1 of 2 here],> 10000,> 10000,> 10000,> 10000,> 10000,–,–,–,–,–,–
Nc1ccccc1Nc1cc(=O)oc2c1ccc1ccccc12 [listing 2 of 2 here],–,–,–,–,–,8200,9100,9000,8700,9500,–
O=c1cc(NC2CCN(Cc3ccccc3)CC2)c2ccc3ccccc3c2o1 [listing 1 of 2 here],8300,> 10000,7600,> 10000,> 10000,–,–,–,–,–,–
CN(C)c1ccc(Nc2cc(=O)oc3c4c(ccc23)CCCC4)cc1 [listing 1 of 2 here],720,540,540,470,770,–,–,–,–,–,–
COc1ccc(Nc2cc(=O)oc3c2ccc2ccccc23)cc1,110,170,130,110,130,–,–,–,–,–,Activity (Mus musculus [1]): 75%; Activity (Mus musculus [9]): Active; Activity (Mus musculus [2]): 15%; Activity (Mus musculus [4]): Non-toxic; Activity (Mus musculus [5]): 55%; solubility [6]: 0.69 µg/mL
CN(C)c1ccc(Nc2cc(=O)oc3c2ccc2ccccc23)cc1 [listing 1 of 2 here],–,–,–,–,–,470,590,410,300,270,–
Nc1ccc(Nc2cc(=O)oc3c4c(ccc23)CCCC4)cc1 [listing 1 of 3 here],56,58,53,53,74,–,–,–,–,–,Activity (Mus musculus [1]): 70%; Activity (Mus musculus [2]): 15%; fold change (FC) (Mus musculus [3]): 4; fold change (FC) (Mus musculus [8]): 4.5
Nc1cccc(Nc2cc(=O)oc3c4c(ccc23)CCCC4)c1 [listing 1 of 2 here],–,–,–,–,–,480,500,450,340,560,–
Nc1cccc(Nc2cc(=O)oc3c4c(ccc23)CCCC4)c1 [listing 2 of 2 here],440,400,470,440,480,–,–,–,–,–,–
Nc1ccccc1Nc1cc(=O)oc2c3c(ccc12)CCCC3 [listing 1 of 2 here],4900,5000,5200,5000,5200,–,–,–,–,–,–
CN(C)c1ccc(Nc2cc(=O)oc3c2ccc2ccccc23)cc1 [listing 2 of 2 here],600,430,350,360,300,–,–,–,–,–,–
Nc1cccc2c(Nc3cc(=O)oc4c3ccc3ccccc34)cccc12 [listing 1 of 2 here],160,160,150,150,200,–,–,–,–,–,–
CN(C)c1ccc(Nc2cc(=O)oc3c4c(ccc23)CCCC4)cc1 [listing 2 of 2 here],–,–,–,–,–,380,440,390,330,490,–
COc1ccc(Nc2cc(=O)oc3c4c(ccc23)CCCC4)cc1,37,49,46,38,64,–,–,–,–,–,Activity (Mus musculus [1]): 65%; Activity (Mus musculus [9]): Active; Activity (Mus musculus [2]): 15%; Activity (Mus musculus [5]; Epithelial cell): inactive
Nc1ccc(Nc2cc(=O)oc3c2ccc2ccccc23)cc1 [listing 2 of 3 here],–,–,–,–,–,48,54,47,49,53,–
Nc1cccc(Nc2cc(=O)oc3c2ccc2ccccc23)c1 [listing 1 of 2 here],120,190,160,150,150,–,–,–,–,–,–
Nc1cccc(Nc2cc(=O)oc3c2ccc2ccccc23)c1 [listing 2 of 2 here],–,–,–,–,–,170,150,150,180,240,–
O=c1cc(NC2CCN(Cc3ccccc3)CC2)c2ccc3c(c2o1)CCCC3 [listing 1 of 2 here],–,–,–,–,–,9100,> 10000,8300,8300,9300,–
Nc1cccc2c(Nc3cc(=O)oc4c3ccc3ccccc34)cccc12 [listing 2 of 2 here],–,–,–,–,–,210,240,170,180,240,–
Nc1ccc(Nc2cc(=O)oc3c2ccc2ccccc23)cc1 [listing 3 of 3 here],–,–,–,–,–,–,–,–,–,–,Activity (Mus musculus [9]): Active; Activity (Mus musculus [10]): Active; Activity (Mus musculus [11]): Active
Nc1ccc(Nc2cc(=O)oc3c4c(ccc23)CCCC4)cc1 [listing 2 of 3 here],–,–,–,–,–,69,62,65,66,85,–
Nc1ccccc1Nc1cc(=O)oc2c3c(ccc12)CCCC3 [listing 2 of 2 here],–,–,–,–,–,7400,8000,7000,> 10000,8700,–
O=c1cc(NC2CCN(Cc3ccccc3)CC2)c2ccc3ccccc3c2o1 [listing 2 of 2 here],–,–,–,–,–,> 10000,–,9400,–,–,–
Nc1ccc(Nc2cc(=O)oc3c4c(ccc23)CCCC4)cc1 [listing 3 of 3 here],–,–,–,–,–,–,–,–,–,–,Activity (Mus musculus [9]): Active; Activity (Mus musculus [10]): Active; Activity (Mus musculus [5]; Epithelial cell): inactive; Activity (Mus musculus [11]): Active
O=c1cc(NC2CCN(Cc3ccccc3)CC2)c2ccc3c(c2o1)CCCC3 [listing 2 of 2 here],6500,7000,6200,5800,7700,–,–,–,–,–,–
